Measured values taken from ChEMBL document CHEMBL4825680, “Structure-based discovery of potent and selective small-molecule inhibitors targeting signal transducer and activator of transcription 3 (STAT3)” (Eur J Med Chem, 2021).
Activity calls are given as the source filed them. No cut-off for these calls is given here.

Legend:
[1] = tested on: MDA-MB-231; test: Inhibition of cell migration in human MDA-MB-231 cells incubated for 12 to 96 hrs by wound healing assay; type: functional, cell-based; conditions: dose 0.3-3 µM, time 12-96 hrs
Method in brief: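 Cells grown to 100% confluence, then scratched with a pipette tip. Treated with 0–3 μM until vehicle-treated cells had migrated into the scratch. Images taken by microscope after about 12–96 h. Triplicate experiments.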

[2] = tested on: MDA231-LM2-4175; test: Effect on total STAT3 level in human MDA231-LM2-4175 cells at 0.3 to 3 uM measured after 3 hrs by Western blot analysis; type: functional, cell-based; conditions: dose 0.3-3 µM
Method in brief: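 Breast cancer cells were treated with vehicle (0.1% DMSO) or compound, then lysed in RIPA with PMSF and phosphatase inhibitors. 20–50 μg protein was run on 8 or 12% SDS-PAGE, blotted to PVDF, blocked in 5% BSA, probed with primary antibodies overnight at 4 °C, then HRP secondaries, with ECL detection.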

[3] = tested on: MDA-MB-231; test: Induction of apoptosis in human MDA-MB-231 cells assessed as late apoptotic cells at 1 uM after 48 hrs by Annexin-V-FITC/propidium iodide staining based flow cytometric analysis (Rvb =3.05%); type: functional
[4] = biological target: T1, Signal transducer and activator of transcription 5A (Homo sapiens) (UniProt P42229); test: Inhibition of STAT5 phosphorylation at Y694 residue in human MDA-MB-231 cells at 0.3 to 3 uM after 3 hrs by Western blotting analysis; type: cell-based; conditions: dose 0.3-3 µM
T1 sequence (whole entry): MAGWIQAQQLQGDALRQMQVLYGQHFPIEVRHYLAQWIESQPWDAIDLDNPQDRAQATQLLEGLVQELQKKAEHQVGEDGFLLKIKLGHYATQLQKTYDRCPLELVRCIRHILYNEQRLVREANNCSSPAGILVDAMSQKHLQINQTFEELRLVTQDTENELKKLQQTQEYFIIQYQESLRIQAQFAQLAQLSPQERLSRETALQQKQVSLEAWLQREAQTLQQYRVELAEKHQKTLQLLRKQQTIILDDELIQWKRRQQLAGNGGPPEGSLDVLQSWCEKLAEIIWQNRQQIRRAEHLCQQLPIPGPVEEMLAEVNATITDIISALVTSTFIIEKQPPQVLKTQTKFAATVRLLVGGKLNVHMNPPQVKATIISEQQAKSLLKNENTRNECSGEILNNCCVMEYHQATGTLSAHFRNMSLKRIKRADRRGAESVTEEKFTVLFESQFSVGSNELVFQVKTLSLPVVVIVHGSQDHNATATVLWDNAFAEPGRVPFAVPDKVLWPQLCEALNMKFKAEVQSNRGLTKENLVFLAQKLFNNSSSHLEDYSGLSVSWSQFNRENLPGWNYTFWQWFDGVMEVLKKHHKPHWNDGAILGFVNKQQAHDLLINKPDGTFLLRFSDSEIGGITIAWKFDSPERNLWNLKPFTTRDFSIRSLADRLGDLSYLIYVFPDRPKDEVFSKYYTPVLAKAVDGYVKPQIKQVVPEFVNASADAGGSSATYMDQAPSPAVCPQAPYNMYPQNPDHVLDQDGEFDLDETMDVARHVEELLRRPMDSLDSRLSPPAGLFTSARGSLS

[5] = tested on: MDA-MB-231; test: Inhibition of cell invasion in human MDA-MB-231 cells incubated for 12 hrs by crystal violet staining based transwell assay; type: functional; conditions: dose 1-3 µM
Method in brief: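 Cells seeded at 1.5×10^4–3×10^4 per well in the upper chamber of 8.0 µm pore Transwell inserts and treated with graded compound for 12 h. Non-invading cells removed with cotton. Invaded cells fixed in 4% paraformaldehyde, stained with crystal violet, photographed and counted. Triplicate.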

[6] = Toxicity in NOD/SCID mouse xenografted with patient-derived breast cancer cells assessed as morphological change in heart at 5 to 15 mg/kg, […] once daily for 20 days by HE staining based assay; type: organism-based; conditions: in vivo, iv, dose 5-15 mg/kg, time 20 day
Method in brief: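 Female NOD-SCID mice implanted subcutaneously in the flank with about 2 mm³ TNBC PDX fragments. At about 100 mm³ tumour volume, randomised n=6/group: vehicle (PBS with 15% Cremophor EL), 5 or 15 mg/kg intraperitoneally daily. Killed at day 20; heart, liver, spleen, lung and kidney collected for morphological examination.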

[7] = biological target: Signal transducer and activator of transcription 3 (Homo sapiens, UniProt P40763); test: Inhibition of STAT3 in human MDA231-LM2-4175 cells assessed as downregulation of Mcl-1 expression at 0.3 to 3 uM after 24 hrs by western blot analysis; type: cell-based; conditions: dose 0.3-3 µM
Method in brief: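 TNBC cells given vehicle (0.1% DMSO) or graded compound levels for 24 h, lysed in RIPA with PMSF and phosphatase inhibitors. BCA-quantified lysate (20–50 µg) run on SDS-PAGE, transferred to PVDF, blocked in 5% BSA. Probed overnight at 4 °C for Bcl-xL, Mcl-1 and c-Myc, with β-actin. HRP secondary, ECL detection. Three independent experiments.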

[8] = tested on: MDA-MB-468; test: Induction of apoptosis in human MDA-MB-468 cells assessed as viable cells at 3 uM after 48 hrs by Annexin-V-FITC/propidium iodide staining based flow cytometric analysis (reference value: 95.5%); type: functional; conditions: read-out: Activity
[9] = biological target: T2, Signal transducer and activator of transcription 1-alpha/beta (Homo sapiens) (UniProt P42224); test: Inhibition of STAT1 phosphorylation at Y701 residue in human HCC70 cells at 0.3 to 3 uM after 3 hrs by Western blotting analysis; type: cell-based; conditions: dose 0.3-3 µM
T2 sequence (whole entry): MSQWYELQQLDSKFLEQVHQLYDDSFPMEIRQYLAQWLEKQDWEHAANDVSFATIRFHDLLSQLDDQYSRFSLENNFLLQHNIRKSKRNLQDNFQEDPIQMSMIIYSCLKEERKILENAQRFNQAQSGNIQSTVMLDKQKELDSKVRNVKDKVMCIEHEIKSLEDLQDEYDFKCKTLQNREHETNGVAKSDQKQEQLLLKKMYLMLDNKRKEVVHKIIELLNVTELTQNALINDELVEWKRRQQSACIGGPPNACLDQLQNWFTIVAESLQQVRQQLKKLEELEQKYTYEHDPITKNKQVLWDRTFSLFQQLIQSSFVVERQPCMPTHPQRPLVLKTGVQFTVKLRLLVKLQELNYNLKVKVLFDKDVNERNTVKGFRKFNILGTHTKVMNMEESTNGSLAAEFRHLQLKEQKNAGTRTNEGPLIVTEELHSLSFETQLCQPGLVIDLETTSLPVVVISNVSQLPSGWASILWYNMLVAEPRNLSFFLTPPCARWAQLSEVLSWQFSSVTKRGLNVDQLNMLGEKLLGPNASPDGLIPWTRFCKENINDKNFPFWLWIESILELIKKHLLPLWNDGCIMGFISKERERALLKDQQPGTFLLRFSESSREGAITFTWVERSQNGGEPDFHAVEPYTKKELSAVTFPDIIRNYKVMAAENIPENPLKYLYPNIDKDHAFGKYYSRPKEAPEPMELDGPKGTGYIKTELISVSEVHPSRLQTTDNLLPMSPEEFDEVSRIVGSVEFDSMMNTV

[10] = tested on: MDA-MB-231; test: Antiproliferative activity against human MDA-MB-231 cells; type: functional, cell-based

Signal transducer and activator of transcription 3, sequence (P40763 whole entry): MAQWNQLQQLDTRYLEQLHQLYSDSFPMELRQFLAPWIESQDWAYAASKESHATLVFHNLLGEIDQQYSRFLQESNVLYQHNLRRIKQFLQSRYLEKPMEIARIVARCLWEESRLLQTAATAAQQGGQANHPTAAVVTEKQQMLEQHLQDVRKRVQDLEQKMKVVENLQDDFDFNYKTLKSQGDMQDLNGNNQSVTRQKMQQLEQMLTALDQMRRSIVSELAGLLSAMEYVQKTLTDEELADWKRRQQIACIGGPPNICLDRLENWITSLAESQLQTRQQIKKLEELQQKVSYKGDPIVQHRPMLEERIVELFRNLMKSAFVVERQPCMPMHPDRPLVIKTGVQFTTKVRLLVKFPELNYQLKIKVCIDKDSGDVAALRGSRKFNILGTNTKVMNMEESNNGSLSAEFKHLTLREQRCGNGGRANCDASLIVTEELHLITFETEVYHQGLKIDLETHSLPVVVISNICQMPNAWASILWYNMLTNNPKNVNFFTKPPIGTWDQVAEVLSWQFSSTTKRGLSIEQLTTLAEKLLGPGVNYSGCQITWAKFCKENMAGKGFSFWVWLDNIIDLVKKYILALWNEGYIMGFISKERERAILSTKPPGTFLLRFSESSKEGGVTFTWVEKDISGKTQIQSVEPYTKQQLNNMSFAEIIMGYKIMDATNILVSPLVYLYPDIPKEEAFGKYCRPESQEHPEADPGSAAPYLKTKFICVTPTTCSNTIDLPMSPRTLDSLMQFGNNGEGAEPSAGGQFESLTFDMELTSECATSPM

In the case of `O=C(Cc1c(-c2ccccc2)nc2ccccn12)Nc1ccc2c(c1)S(=O)(=O)C=C2`, the inhibition [1] is reported as “Dose-Dependent Effect”, the Activity [2] is reported as “inactive” and the Activity [3] is reported as 7.54%. For the same compound, the inhibition [4] was “inactive”, the inhibition [5] was “Dose-Dependent Effect” and the Activity [6] was “Non-Toxic”. For the same compound, the inhibition [7] was “Active”, the viability at 3 µM [8] was 38.6% and the inhibition [9] was “inactive”. The IC50 [10] was 1200 nM.
